In ChEMBL document CHEMBL4152256, “Structure-activity relationship of new antimalarial 1-aryl-3-susbtituted propanol derivatives: Synthesis, preliminary toxicity profiling, parasite life cycle stage studies, target exploration, and targeted delivery” (Eur J Med Chem, 2018):

Experiments:
Plasmodium falciparum [1] = assay: Antiplasmodial activity against multidrug-resistant Plasmodium falciparum FCR-3 by [3H]-hypoxanthine incorporation assay; assay type: functional, organism-based, FCR-3/Gambia; conditions: Plasmodium falciparum, FCR-3/Gambia
Procedure, shortened: (§1)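 Blood-stage P. falciparum 3D7 and FCR-3 were tested by a modified [3H]-hypoxanthine incorporation assay. Chloroquine was the reference in all runs.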

Plasmodium falciparum [2] = assay: Antiplasmodial activity against chloroquine-sensitive Plasmodium falciparum 3D7 by [3H]-hypoxanthine incorporation assay; assay type: functional, organism-based; conditions: Plasmodium falciparum, 3D7; procedure, shortened: as §1
[3] = Cytotoxicity against human HepG2A16 cells by MTT assay; assay type: cell-based; conditions: HepG2A16 cells
Procedure, shortened: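 MTT viability assay on HepG2-A16 cells, giving CC50 values.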

[4] = Selectivity index, ratio of CC50 for human HepG2A16 cells by MTT assay to IC50 for multidrug-resistant Plasmodium falciparum FCR-3; assay type: toxicity; conditions: HepG2A16 cells, read-out: Ratio CC50/IC50
Procedure, shortened: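 HepG2-A16 human hepatoma cells were tested by MTT viability assay to give CC50. Blood-stage activity was measured against the multidrug-resistant P. falciparum FCR-3 strain by [3H]-hypoxanthine incorporation to give IC50. SI = CC50 HepG2 / FCR-3 IC50.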

[5] = Genotoxicity in Salmonella typhimurium TA1535 harboring pSK1002 assessed as survival at 0.125 mg/ml in absence of Sprague-Dawley rat liver S9 fraction after by SOS/umu assay relative to control; assay type: toxicity, organism-based; conditions: salmonella enterica subsp. enterica serovar typhimurium, read-out: Survival
[6] = Genotoxicity in Salmonella typhimurium TA1535 harboring pSK1002 assessed as umu gene induction at 0.125 mg/ml in absence of Sprague-Dawley rat liver S9 fraction after by SOS/umu assay relative to control; assay type: toxicity, organism-based; conditions: salmonella enterica subsp. enterica serovar typhimurium, read-out: FC
[7] = Genotoxicity in Salmonella typhimurium TA1535 harboring pSK1002 assessed as survival at 0.125 mg/ml in presence of Sprague-Dawley rat liver S9 fraction after by SOS/umu assay relative to control; assay type: toxicity, organism-based; conditions: salmonella enterica subsp. enterica serovar typhimurium, read-out: Survival
[8] = Genotoxicity in Salmonella typhimurium TA1535 harboring pSK1002 assessed as umu gene induction at 0.125 mg/ml in presence of Sprague-Dawley rat liver S9 fraction after by SOS/umu assay relative to control; assay type: toxicity, organism-based; conditions: salmonella enterica subsp. enterica serovar typhimurium, read-out: FC
[9] = Genotoxicity in Salmonella typhimurium TA1535 harboring pSK1002 assessed as survival at 0.063 mg/ml in absence of Sprague-Dawley rat liver S9 fraction after by SOS/umu assay relative to control; assay type: toxicity, organism-based; conditions: salmonella enterica subsp. enterica serovar typhimurium, read-out: Survival
[10] = Genotoxicity in Salmonella typhimurium TA1535 harboring pSK1002 assessed as umu gene induction at 0.063 mg/ml in absence of Sprague-Dawley rat liver S9 fraction after by SOS/umu assay relative to control; assay type: toxicity, organism-based; conditions: salmonella enterica subsp. enterica serovar typhimurium, read-out: FC
[11] = Genotoxicity in Salmonella typhimurium TA1535 harboring pSK1002 assessed as survival at 0.063 mg/ml in presence of Sprague-Dawley rat liver S9 fraction after by SOS/umu assay relative to control; assay type: toxicity, organism-based; conditions: salmonella enterica subsp. enterica serovar typhimurium, read-out: Survival
[12] = Genotoxicity in Salmonella typhimurium TA1535 harboring pSK1002 assessed as umu gene induction at 0.063 mg/ml in presence of Sprague-Dawley rat liver S9 fraction after by SOS/umu assay relative to control; assay type: toxicity, organism-based; conditions: salmonella enterica subsp. enterica serovar typhimurium, read-out: FC
[13] = Genotoxicity in Salmonella typhimurium TA1535 harboring pSK1002 assessed as survival at 0.031 mg/ml in absence of Sprague-Dawley rat liver S9 fraction after by SOS/umu assay relative to control; assay type: toxicity, organism-based; conditions: salmonella enterica subsp. enterica serovar typhimurium, read-out: Survival
[14] = Genotoxicity in Salmonella typhimurium TA1535 harboring pSK1002 assessed as umu gene induction at 0.031 mg/ml in absence of Sprague-Dawley rat liver S9 fraction after by SOS/umu assay relative to control; assay type: toxicity, organism-based; conditions: salmonella enterica subsp. enterica serovar typhimurium, read-out: FC
[15] = Genotoxicity in Salmonella typhimurium TA1535 harboring pSK1002 assessed as survival at 0.031 mg/ml in presence of Sprague-Dawley rat liver S9 fraction after by SOS/umu assay relative to control; assay type: toxicity, organism-based; conditions: salmonella enterica subsp. enterica serovar typhimurium, read-out: Survival
[16] = Genotoxicity in Salmonella typhimurium TA1535 harboring pSK1002 assessed as umu gene induction at 0.031 mg/ml in presence of Sprague-Dawley rat liver S9 fraction after by SOS/umu assay relative to control; assay type: toxicity, organism-based; conditions: salmonella enterica subsp. enterica serovar typhimurium, read-out: FC
[17] = Genotoxicity in Salmonella typhimurium TA1535 harboring pSK1002 assessed as survival at 0.016 mg/ml in absence of Sprague-Dawley rat liver S9 fraction after by SOS/umu assay relative to control; assay type: toxicity, organism-based; conditions: salmonella enterica subsp. enterica serovar typhimurium, read-out: Survival
[18] = Genotoxicity in Salmonella typhimurium TA1535 harboring pSK1002 assessed as umu gene induction at 0.016 mg/ml in absence of Sprague-Dawley rat liver S9 fraction after by SOS/umu assay relative to control; assay type: toxicity, organism-based; conditions: salmonella enterica subsp. enterica serovar typhimurium, read-out: FC
[19] = Genotoxicity in Salmonella typhimurium TA1535 harboring pSK1002 assessed as survival at 0.016 mg/ml in presence of Sprague-Dawley rat liver S9 fraction after by SOS/umu assay relative to control; assay type: toxicity, organism-based; conditions: salmonella enterica subsp. enterica serovar typhimurium, read-out: Survival
[20] = Genotoxicity in Salmonella typhimurium TA1535 harboring pSK1002 assessed as umu gene induction at 0.016 mg/ml in presence of Sprague-Dawley rat liver S9 fraction after by SOS/umu assay relative to control; assay type: toxicity, organism-based; conditions: salmonella enterica subsp. enterica serovar typhimurium, read-out: FC
[21] = Genotoxicity in Salmonella typhimurium TA1535 harboring pSK1002 assessed as survival at 0.008 mg/ml in absence of Sprague-Dawley rat liver S9 fraction after by SOS/umu assay relative to control; assay type: toxicity, organism-based; conditions: salmonella enterica subsp. enterica serovar typhimurium, read-out: Survival
[22] = Genotoxicity in Salmonella typhimurium TA1535 harboring pSK1002 assessed as umu gene induction at 0.008 mg/ml in absence of Sprague-Dawley rat liver S9 fraction after by SOS/umu assay relative to control; assay type: toxicity, organism-based; conditions: salmonella enterica subsp. enterica serovar typhimurium, read-out: FC
[23] = Genotoxicity in Salmonella typhimurium TA1535 harboring pSK1002 assessed as survival at 0.008 mg/ml in presence of Sprague-Dawley rat liver S9 fraction after by SOS/umu assay relative to control; assay type: toxicity, organism-based; conditions: salmonella enterica subsp. enterica serovar typhimurium, read-out: Survival
[24] = Genotoxicity in Salmonella typhimurium TA1535 harboring pSK1002 assessed as umu gene induction at 0.008 mg/ml in presence of Sprague-Dawley rat liver S9 fraction after by SOS/umu assay relative to control; assay type: toxicity, organism-based; conditions: salmonella enterica subsp. enterica serovar typhimurium, read-out: FC
[25] = Genotoxicity in Salmonella typhimurium TA1535 harboring pSK1002 assessed as survival at 0.004 mg/ml in absence of Sprague-Dawley rat liver S9 fraction after by SOS/umu assay relative to control; assay type: toxicity, organism-based; conditions: salmonella enterica subsp. enterica serovar typhimurium, read-out: Survival
[26] = Genotoxicity in Salmonella typhimurium TA1535 harboring pSK1002 assessed as umu gene induction at 0.004 mg/ml in absence of Sprague-Dawley rat liver S9 fraction after by SOS/umu assay relative to control; assay type: toxicity, organism-based; conditions: salmonella enterica subsp. enterica serovar typhimurium, read-out: FC
[27] = Genotoxicity in Salmonella typhimurium TA1535 harboring pSK1002 assessed as survival at 0.004 mg/ml in presence of Sprague-Dawley rat liver S9 fraction after by SOS/umu assay relative to control; assay type: toxicity, organism-based; conditions: salmonella enterica subsp. enterica serovar typhimurium, read-out: Survival
[28] = Genotoxicity in Salmonella typhimurium TA1535 harboring pSK1002 assessed as umu gene induction at 0.004 mg/ml in presence of Sprague-Dawley rat liver S9 fraction after by SOS/umu assay relative to control; assay type: toxicity, organism-based; conditions: salmonella enterica subsp. enterica serovar typhimurium, read-out: FC
[29] = Genotoxicity in Salmonella typhimurium TA1535 harboring pSK1002 assessed as survival at 0.002 mg/ml in absence of Sprague-Dawley rat liver S9 fraction after by SOS/umu assay relative to control; assay type: toxicity, organism-based; conditions: salmonella enterica subsp. enterica serovar typhimurium, read-out: Survival
[30] = Genotoxicity in Salmonella typhimurium TA1535 harboring pSK1002 assessed as umu gene induction at 0.002 mg/ml in absence of Sprague-Dawley rat liver S9 fraction after by SOS/umu assay relative to control; assay type: toxicity, organism-based; conditions: salmonella enterica subsp. enterica serovar typhimurium, read-out: FC
[31] = Genotoxicity in Salmonella typhimurium TA1535 harboring pSK1002 assessed as survival at 0.002 mg/ml in presence of Sprague-Dawley rat liver S9 fraction after by SOS/umu assay relative to control; assay type: toxicity, organism-based; conditions: salmonella enterica subsp. enterica serovar typhimurium, read-out: Survival
[32] = Genotoxicity in Salmonella typhimurium TA1535 harboring pSK1002 assessed as umu gene induction at 0.002 mg/ml in presence of Sprague-Dawley rat liver S9 fraction after by SOS/umu assay relative to control; assay type: toxicity, organism-based; conditions: salmonella enterica subsp. enterica serovar typhimurium, read-out: FC
[33] = Genotoxicity in Salmonella typhimurium TA1535 harboring pSK1002 assessed as survival at 0.001 mg/ml in absence of Sprague-Dawley rat liver S9 fraction after by SOS/umu assay relative to control; assay type: toxicity, organism-based; conditions: salmonella enterica subsp. enterica serovar typhimurium, read-out: Survival
[34] = Genotoxicity in Salmonella typhimurium TA1535 harboring pSK1002 assessed as umu gene induction at 0.001 mg/ml in absence of Sprague-Dawley rat liver S9 fraction after by SOS/umu assay relative to control; assay type: toxicity, organism-based; conditions: salmonella enterica subsp. enterica serovar typhimurium, read-out: FC
[35] = Genotoxicity in Salmonella typhimurium TA1535 harboring pSK1002 assessed as survival at 0.001 mg/ml in presence of Sprague-Dawley rat liver S9 fraction after by SOS/umu assay relative to control; assay type: toxicity, organism-based; conditions: salmonella enterica subsp. enterica serovar typhimurium, read-out: Survival
[36] = Genotoxicity in Salmonella typhimurium TA1535 harboring pSK1002 assessed as umu gene induction at 0.001 mg/ml in presence of Sprague-Dawley rat liver S9 fraction after by SOS/umu assay relative to control; assay type: toxicity, organism-based; conditions: salmonella enterica subsp. enterica serovar typhimurium, read-out: FC
[37] = Solubility of the compound in DSPC:cholesterol:DSPE-PEG2000-Mal:DOPE-Rho lipid mixture at 250 uM; assay type: physicochemical
Procedure, shortened: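 Compound added at 250 µM drug to the initial liposome lipid mixture (10 mM total lipid); precipitation and UV-visible absorbance above 300 nm assessed after encapsulation, removal of unencapsulated material and extraction with 1% w/v SDS in RPMI-A.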

## O=[N+]([O-])c1ccc(N2CCN(CCC(O)c3ccc(F)c4ccccc34)CC2)cc1 (stereo unspecified)
Plasmodium falciparum [1]
  IC50: 1.71 µM
Plasmodium falciparum [2]
  IC50: 4.74 µM
[3]
  CC50: 12.5 µM
[4]
  selectivity ratio: 7
[5]
  viability at 0.125 mg/ml: 145%
[6]
  fold induction at 0.125 mg/ml: 0.6
[7]
  viability at 0.125 mg/ml: 128%
[8]
  fold induction at 0.125 mg/ml: 0.5
[9]
  viability at 0.063 mg/ml: 124%
[10]
  fold induction at 0.063 mg/ml: 0.7
[11]
  viability at 0.063 mg/ml: 118%
[12]
  fold induction at 0.063 mg/ml: 0.5
[13]
  viability at 0.031 mg/ml: 105%
[14]
  fold induction at 0.031 mg/ml: 0.8
[15]
  viability at 0.031 mg/ml: 122%
[16]
  fold induction at 0.031 mg/ml: 0.5
[17]
  viability at 0.016 mg/ml: 83.8%
[18]
  fold induction at 0.016 mg/ml: 1.1
[19]
  viability at 0.016 mg/ml: 117%
[20]
  fold induction at 0.016 mg/ml: 0.5
[21]
  viability at 0.008 mg/ml: 84.2%
[22]
  fold induction at 0.008 mg/ml: 1.3
[23]
  viability at 0.008 mg/ml: 118%
[24]
  fold induction at 0.008 mg/ml: 0.6
[25]
  viability at 0.004 mg/ml: 84.9%
[26]
  fold induction at 0.004 mg/ml: 1.2
[27]
  viability at 0.004 mg/ml: 109%
[28]
  fold induction at 0.004 mg/ml: 0.9
[29]
  viability at 0.002 mg/ml: 87%
[30]
  fold induction at 0.002 mg/ml: 0.8
[31]
  viability at 0.002 mg/ml: 107%
[32]
  fold induction at 0.002 mg/ml: 0.9
[33]
  viability at 0.001 mg/ml: 88%
[34]
  fold induction at 0.001 mg/ml: 0.5
[35]
  viability at 0.001 mg/ml: 110%
[36]
  fold induction at 0.001 mg/ml: 0.8

## COC(=O)c1ccc(C(O)CCN2CCN(C(c3ccccc3)c3ccccc3)CC2)cc1 (stereo unspecified)
Plasmodium falciparum [1]
  IC50: 1.46 µM
Plasmodium falciparum [2]
  IC50: 1.69 µM
[3]
  CC50: 84 µM
[4]
  selectivity ratio: 58
[37]
  solubility: Insoluble
